Legend:
[1] = target: T1, Anti-estrogen binding site (AEBS) (Homo sapiens) (UniProt Q15125+Q9UBM7); experiment: Relative binding affinity for antiestrogen binding site (AEBS) of calf uterus cytosol; assay type: tissue-based
Method in brief: (§1)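 Calf uterus was homogenized in TED buffer (10 mM Tris-HCl, 1.5 mM EDTA, 1 mM DTT, pH 7.4) and spun at 12000 g for 1 h at 0–4 °C. […] Free ligand was removed with dextran-charcoal, and bound ligand was counted by scintillation. RBA was taken from the 50% displacement concentration.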

[2] = target: T1, Anti-estrogen binding site (AEBS) (Homo sapiens); experiment: Relative binding affinity for antiestrogen binding site (AEBS) of calf uterus 2 hr incubation at 0C; assay type: tissue-based; method in brief: as §1
[3] = tested on: BT-20; experiment: Inhibitory activity against proliferation of BT-20 cells in presence of TPE at 10e-5 M concentration.; assay type: functional; details: Homo sapiens
Method in brief: (§2)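 ER-negative BT-20 cells were seeded at 40000/well in phenol-red-free MEM-based medium and exposed to compound (3–10 µM) for 5 or 6 days, with medium renewed every 2 days. DNA content was read in triplicate wells as % of vehicle control. Values are given as the IC30 and as % inhibition at 10^-5 M.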

[4] = tested on: BT-20; experiment: Percent of inhibitory activity against proliferation of BT-20 cells in presence of TPE at 10e-5 M concentration.; assay type: functional; details: Homo sapiens; method in brief: as §2
[5] = tested on: MCF7; experiment: Effective dose for [3H]- estradiol against proliferation of MCF-7 cells; assay type: functional, cell-based; details: Homo sapiens
[6] = tested on: MCF7; experiment: In vitro inhibition of MCF-7 cell proliferation compared to 0.1 nM [3H]-estradiol.; assay type: functional, cell-based; details: Homo sapiens
[7] = tested on: MCF7; experiment: Percent of inhibitory activity against proliferation of MCF-7 cells in presence of 10e-6 M concentration of […] (E2).; assay type: functional, Homo sapiens
Method in brief: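 Cytotoxicity assay: MCF-7 cells were seeded at 20000/well in phenol-red-free medium with 5% DCC-treated FCS and exposed to compound (3–10 µM) plus 1 µM E2 for 6 days. Medium was renewed every 2 days. DNA content was read in triplicate wells as % of 1 µM E2 alone. Values are given as the IC30 and as % inhibition at 10^-5 M.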

[8] = tested on: MCF7; experiment: Percent of inhibitory activity versus 0.1 nm […] against proliferation of MCF-7 cells.; assay type: functional, Homo sapiens
Method in brief: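 Same MCF-7 pre-culture in steroid-depleted phenol-red-free medium, seeded at 10000 cells/well. Cells grew with 0.1 nM E2 plus various compound concentrations, medium renewed every 2 days, for 8 days. DNA was measured in triplicate wells, as % DNA relative to E2 alone. % antagonist = (E2−TPE)/(E2−control)×100, from the IC50 or the response at 10^-6 M.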

[9] = tested on: MCF7; experiment: Percent of effective dose for […] against proliferation of MCF-7 cells.; assay type: functional, Homo sapiens
Method in brief: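 MCF-7 cells were kept 6 days in phenol-red-free MEM-based medium with 5% dextran-charcoal-stripped FCS, then seeded at 10000 cells/well. After 1 day they got test compound (10 pM to 1 µM) without E2, or vehicle (0.2% ethanol); medium was renewed every 2 days. DNA was assayed after 8–10 days in triplicate wells. % agonist = (TPE−control)/(E2−control)×100, from the EC50 or the maximum response.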

[10] = tested on: MCF7; experiment: Inhibitory activity against proliferation of MCF-7 cells in presence of 10e-6 M concentration of [3H]- estradiol (E2); assay type: functional; details: Homo sapiens
[11] = target: T2, Estrogen receptor (Bos taurus) (UniProt Q9XSB5+P49884); details: Uterus; Cytosol
[12] = target: T2, Estrogen receptor (Bos taurus); details: Uterus; Cytosol; remark: listed apart in the source
[13] = target: T2, Estrogen receptor (Bos taurus); experiment: Selectivity for relative binding affinity against estrogen receptor in at 2 hrs and 5 hr in calf uterus cytosol; assay type: protein assay
Method in brief: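 Calf uterine cytosol (TED buffer, pH 7.4; 180000 g, 1 h) was incubated with 1 nM [3H]E2 and competitor (0.3 nM–10 µM, 1% ethanol), either 2 h at 0 °C or 5 h at 25 °C. Bound ligand was separated with dextran-charcoal and counted by scintillation. RBA came from the concentration giving 50% displacement relative to E2. The value is the ratio of the 25 °C RBA to the 0 °C RBA.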

| Compound | relative binding affinity (RBA) ([1]; Bos taurus) | RBA ([2]; Bos taurus) | IC30 [3] | inhibition at 10 µM [4] | EC50 [5] | IC50 [6] | Inhibition [7] | Inhibition [8] | Agonism [9] | IC30 [10] | RBA1 [11] | RBA2 [12] | relative binding affinity (RBA) [1] | RBA [2] | Selectivity [13] |
| --- | --- | --- | --- | --- | --- | --- | --- | --- | --- | --- | --- | --- | --- | --- | --- |
| CCN(CC)CCOc1ccc(/C(=C(\C#N)c2ccccc2)c2ccc(O)cc2)cc1 | 6.9 | 6.9 | 3.5 µM | 94% | 0.03 nM | 0.025 µM | 89% | 100% | 12% | 3.9 µM | 3.6 | 3.4 |  |  |  |
| CCN(CC)CCOc1ccc(C(=C(C#N)c2ccccc2)c2ccc(OCCN(CC)CC)cc2)cc1 | 3.6 | 3.6 | 3.3 µM | 87% | 0.28 nM | > 1 µM | 94% | 27% | 62% | 3.1 µM | 0.42 | 0.4 |  |  |  |
| CC/C(=C(/c1ccc(O)cc1)c1ccc(OCCN(C)C)cc1)c1ccccc1 | 20 | 20 | 9.3 µM | 33% | 0.016 nM | 0.022 µM | 74% | 91% | 61% | 5.3 µM |  |  |  |  |  |
| CC/C(=C(\c1ccccc1)c1ccc(OCCN(C)C)cc1)c1ccccc1 [TAMOXIFEN] | 100 | 100 | 5.7 µM | 56% | 0.11 nM | 0.219 µM | 49% | 90% | 21% | 6.5 µM |  |  |  |  |  |
| CCC(=C(c1ccc(O)cc1)c1ccc(OCCN(C)C)cc1)c1ccccc1 |  |  | 4.8 µM | 65% | 0.003 nM | 0.0025 µM | 81% | 100% | 10% | 4 µM |  |  | 40 | 40 |  |
| CCN(CC)CCOc1ccc(/C(=C(/C#N)c2ccccc2)c2ccc(O)cc2)cc1 | 27 | 27 | 6.4 µM | 57% | 0.02 nM | 0.0046 µM | 77% | 100% | 16% | 4.8 µM | 126 | 108 |  |  | 0.85 |

Source: ChEMBL document CHEMBL1124584, “Effect of triphenylacrylonitrile derivatives on estradiol-receptor binding and on human breast cancer cell growth” (J Med Chem, 1989)
